# Data taken from ChEMBL document CHEMBL1155177, “Activity against human immunodeficiency virus type 1, intracellular metabolism, and effects on human DNA polymerases of 4'-ethynyl-2-fluoro-2'-deoxyadenosine” (Antimicrob Agents Chemother, 2007).
# Assays:
# [1] = system: Human immunodeficiency virus 1; experiment: Antiviral activity against R5-HIV1MDR/C assessed as inhibition of p24 Gag protein production in human PHA-PBMC by ELISA; assay type: functional, organism-based
# How it was run: (§1)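 PHA-stimulated PBMC (10^6 cells/ml; 10^5 cells/well) were infected with 50 TCID50 of HIV-1Ba-L or a primary multidrug-resistant isolate and cultured with drug in 10-fold serial dilutions. On day 7, supernatant p24 Gag was measured by automated chemiluminescent enzyme immunoassay. EC50 is the concentration that halves p24 relative to drug-free cultures. Triplicate assays.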
# [2] = system: Human immunodeficiency virus 1; experiment: Antiviral activity against R5-HIV1MDR/G assessed as inhibition of p24 Gag protein production in human PHA-PBMC by ELISA; assay type: functional, organism-based; how it was run: as §1
# [3] = Cytotoxicity against human PHA-PBMC cells by MTT assay; assay type: cell-based
# [4] = system: Human immunodeficiency virus 1; experiment: Ratio of EC50 for X4-HIV1MDR/C in human PHA-PBMC to EC50 for X4-HIV1NL4-3 in human MT4 cells; assay type: functional, NL4-3
# [5] = system: Human immunodeficiency virus 1; experiment: Antiviral activity against R5-HIV1MDR/G assessed as inhibition of p24 Gag protein in human PHA-PBMC by ELISA relative to X4-HIV1NL4-3; assay type: functional
# [6] = system: Human immunodeficiency virus 1; experiment: Antiviral activity against R5-HIV1MDR/MM assessed as inhibition of p24 Gag protein production in human PHA-PBMC by ELISA; assay type: functional, organism-based; how it was run: as §1
# [7] = system: Human immunodeficiency virus 1; experiment: Ratio of EC50 for R5-HIV1MDR/MM in human PHA-PBMC to EC50 for R5-HIV1Ba-L in human PHA-PBMC; assay type: functional
# MT4 = experiment: Cytotoxicity against human MT4 cells by MTT assay; assay type: functional
# [8] = system: Human immunodeficiency virus 1; experiment: Antiviral activity against X4-HIV1 NL4-3 assessed as […] in human MT4 cells by MTT assay; assay type: functional, organism-based; details: Human immunodeficiency virus 1, NL4-3, MT4
# CCRF-CEM [9] = experiment: Drug uptake in human CD4+CEM cells assessed as 4'-ethynyl-2-fluoro-2'-deoxyadenosine triphosphate half life at 200 nM; assay type: ADME, cell-based; details: 0.2 µM
# How it was run: (§2)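 CEM cells (10^6 cells/ml) were loaded 6 h with 200 nM [3H]-labelled nucleoside, washed thoroughly, then cultured drug-free for 0, 2, 4, 8, 12 or 24 h. Cells were extracted in 60% methanol, and mono-, di- and triphosphates were quantified by SAX HPLC with fraction scintillation counting. Values are means of 2–3 independent experiments.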
# CCRF-CEM [10] = experiment: Drug level in human CD4+CEM cells per 10^9 cells at 0.1 uM; assay type: ADME, cell-based
# How it was run: (§3)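 CEM cells (10^6 cells/ml) were incubated 6 h with 0.1, 1 or 10 µM [3H]-labelled nucleoside, then washed. Intracellular nucleosides/nucleotides were extracted in 60% methanol and separated by SAX ion-exchange HPLC on an ammonium phosphate gradient. One-minute fractions up to 40 min were scintillation-counted, and each peak plus flanking fractions were summed. Two independent experiments were run.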
# CCRF-CEM [11] = experiment: Metabolic stability of the compound in human CEM cells assessed as 3'-azido-2',3'-dideoxythymidine diphosphate intracellular levels at 200 nM after 24 hrs; assay type: ADME, cell-based; details: 0.2 µM; how it was run: as §2
# CCRF-CEM [12] = experiment: Metabolic stability of the compound in human CEM cells assessed as 3'-azido-2',3'-dideoxythymidine monophosphate intracellular levels at 200 nM after 24 hrs; assay type: ADME, cell-based; details: 0.2 µM; how it was run: as §2
# [13] = system: Human immunodeficiency virus 1; experiment: Antiviral activity against R5-HIV1Ba-L assessed as inhibition of p24 Gag protein production in human PHA-PBMC by ELISA; assay type: functional, organism-based; details: Human immunodeficiency virus 1, Ba-L; how it was run: as §1
# CCRF-CEM [14] = experiment: Metabolic stability of the compound in human CD4+ CEM cells assessed as 4'-ethynyl-2-fluoro-2'-deoxyadenosine monophosphate intracellular levels at 200 nM after 8 hrs; assay type: ADME, cell-based; details: 0.2 µM; how it was run: as §2
# CCRF-CEM [15] = experiment: Drug level in human CD4+CEM cells assessed as increase in 4'-ethynyl-2-fluoro-2'-deoxyadenosine triphosphate level at 0.1 uM after 6 hrs; assay type: ADME, cell-based; how it was run: as §3
# CCRF-CEM [16] = experiment: Drug uptake in human CD4+CEM cells assessed as 4'-ethynyl-2-fluoro-2'-deoxyadenosine diphosphate half life at 200 nM; assay type: ADME, cell-based; details: 0.2 µM; how it was run: as §2
# [17] = system: Human immunodeficiency virus 1; experiment: Antiviral activity against HIV1 NL4-3 replication in human MT4 cells at 0.01 uM pretreated 24 hrs before infection assessed as protection at 0.01 uM by MTT assay; assay type: functional
# CCRF-CEM [18] = experiment: Metabolic stability of the compound in human CD4+ CEM cells assessed as 4'-ethynyl-2-fluoro-2'-deoxyadenosine triphosphate intracellular levels at 200 nM after 8 hrs; assay type: ADME, cell-based; details: 0.2 µM; how it was run: as §2
# [19] = system: Human immunodeficiency virus 1; experiment: Antiviral activity against HIV1 NL4-3 replication in human MT4 cells at 0.01 uM pretreated 48 hrs before infection assessed as protection at 0.01 uM by MTT assay; assay type: functional
# CCRF-CEM [20] = experiment: Metabolic stability of the compound in human CEM cells assessed as 3'-azido-2',3'-dideoxythymidine triphosphate intracellular levels at 200 nM after 24 hrs; assay type: ADME, cell-based; details: 0.2 µM; how it was run: as §2
# CCRF-CEM [21] = experiment: Drug uptake in human CD4+CEM cells assessed as 4'-ethynyl-2-fluoro-2'-deoxyadenosine monophosphate half life at 200 nM; assay type: ADME, cell-based; details: 0.2 µM; how it was run: as §2
# CCRF-CEM [22] = experiment: Metabolic stability of the compound in human CD4+ CEM cells assessed as 4'-ethynyl-2-fluoro-2'-deoxyadenosine diphosphate intracellular levels at 200 nM after 8 hrs; assay type: ADME, cell-based; details: 0.2 µM; how it was run: as §2
# [23] = Inhibition of human DNA polymerase beta using calf thymus DNA as a template
# How it was run: (§4)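 Each 30-min, 37 °C reaction contained 50 mM Tris pH 8.0, 8 mM MgCl2, 60 mM KCl, 10 mM DTT, BSA, 0.3 µM [α-32P]dATP, inhibitor, and either 250 nM D21/D36 or 0.1 mg/ml activated calf thymus DNA. Enzyme was 1 unit polymerase α, 100 nM β or 2.5 nM γ. Reactions were stopped with EDTA and spotted onto DE81 filters. Incorporated dAMP was quantified by phosphorimaging to give the IC50.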
# [24] = Inhibition of human DNA polymerase alpha using calf thymus DNA as a template; how it was run: as §4
# [25] = Inhibition of human DNA polymerase gamma using calf thymus DNA as a template; how it was run: as §4
# [26] = Inhibition of human DNA polymerase beta using D21/D36 DNA as a template; how it was run: as §4
# [27] = Inhibition of human DNA polymerase gamma using D21/D36 DNA as a template; how it was run: as §4
# [28] = system: Human immunodeficiency virus 1; experiment: Antiviral activity against HIV1 NL4-3 replication in human MT4 cells at 0.01 uM pretreated 24 hrs before infection assessed as protection at 1 uM by MTT assay; assay type: functional
# [29] = system: Human immunodeficiency virus 1; experiment: Antiviral activity against HIV1 NL4-3 replication in human MT4 cells at 0.01 uM pretreated 48 hrs before infection assessed as protection at 1 uM by MTT assay; assay type: functional
# CCRF-CEM [30] = experiment: Metabolic stability of the compound in human CD4+ CEM cells assessed as 3'-azido-2',3'-dideoxythymidine diphosphate intracellular levels at 200 nM after 8 hrs; assay type: ADME, cell-based; details: 0.2 µM; how it was run: as §2
# CCRF-CEM [31] = experiment: Metabolic stability of the compound in human CD4+ CEM cells assessed as 3'-azido-2',3'-dideoxythymidine monophosphate intracellular levels at 200 nM after 8 hrs; assay type: ADME, cell-based; details: 0.2 µM; how it was run: as §2
# CCRF-CEM [32] = experiment: Drug level in human CD4+CEM cells assessed as increase in 3'-azido-2',3'-dideoxythymidine triphosphate level at 0.1 uM after 6 hrs; assay type: ADME, cell-based; how it was run: as §3
# CCRF-CEM [33] = experiment: Drug uptake in human CD4+CEM cells assessed as 3'-azido-2',3'-dideoxythymidine triphosphate half life at 200 nM; assay type: ADME, cell-based; details: 0.2 µM; how it was run: as §2
# CCRF-CEM [34] = experiment: Drug uptake in human CD4+CEM cells assessed as 3'-azido-2',3'-dideoxythymidine monophosphate half life at 200 nM; assay type: ADME, cell-based; details: 0.2 µM; how it was run: as §2
# CCRF-CEM [35] = experiment: Metabolic stability of the compound in human CD4+ CEM cells assessed as 3'-azido-2',3'-dideoxythymidine triphosphate intracellular levels at 200 nM after 8 hrs; assay type: ADME, cell-based; details: 0.2 µM; how it was run: as §2
# CCRF-CEM [36] = experiment: Drug uptake in human CD4+CEM cells assessed as 3'-azido-2',3'-dideoxythymidine diphosphate half life at 200 nM; assay type: ADME, cell-based; details: 0.2 µM; how it was run: as §2
compound,measurement,setting,value
CC(C)(C)NC(=O)[C@@H]1C[C@@H]2CCCC[C@@H]2CN1C[C@@H](O)[C@H](Cc1ccccc1)NC(=O)[C@H](CC(N)=O)NC(=O)c1ccc2ccccc2n1,EC50,[1],37 nM
same,EC50,[2],26 nM
same,CC50,[3],78000 nM
same,fold change (FC),[4],4
same,fold change (FC),[5],3
same,EC50,[6],220 nM
same,fold change (FC),[7],28
same,CC50,MT4,26000 nM
CC(C)CN(C[C@@H](O)[C@H](Cc1ccccc1)NC(=O)O[C@H]1CCOC1)S(=O)(=O)c1ccc(N)cc1,EC50,[8],24 nM
same,EC50,[1],280 nM
same,CC50,[3],> 100000 nM
same,fold change (FC),[4],12
same,fold change (FC),[5],10
same,fold change (FC),[7],17
same,CC50,MT4,> 100000 nM
C#C[C@]1(CO)O[C@@H](n2cnc3c(N)nc(F)nc32)C[C@@H]1O,t1/2,CCRF-CEM [9],17.2 h
same,Drug uptake,CCRF-CEM [10],1730 pmol
same,Activity,CCRF-CEM [11],23%
same,EC50,[8],1 nM
same,Activity,CCRF-CEM [12],31%
same,EC50,[1],4 nM
same,EC50,[2],21 nM
same,EC50,[13],0.4 nM
same,Activity,CCRF-CEM [14],50%
same,Activity,CCRF-CEM [15],22
same,CC50,[3],12000 nM
same,t1/2,CCRF-CEM [16],6.7 h
same,fold change (FC),[4],4
same,Activity,[17],75%
same,Activity,CCRF-CEM [18],72%
same,fold change (FC),[5],21
same,Activity,[19],47%
same,EC50,[6],3 nM
same,Activity,CCRF-CEM [20],38%
same,t1/2,CCRF-CEM [21],8.1 h
same,Activity,CCRF-CEM [22],45%
same,fold change (FC),[7],8
same,CC50,MT4,11000 nM
C#C[C@]1(COP(=O)(O)OP(=O)(O)OP(=O)(O)O)O[C@@H](n2cnc3c(N)nc(F)nc32)C[C@@H]1O,IC50,[23],> 100000 nM
same,IC50,[24],> 100000 nM
same,IC50,[25],10000 nM
same,IC50,[26],> 100000 nM
same,IC50,[27],> 100000 nM
same,Ki,[27],24400 nM
Nc1ncnc2c1ncn2[C@H]1CC[C@@H](COP(=O)(O)OP(=O)(O)OP(=O)(O)O)O1 [DDA-TRIPHOSPHATE],IC50,[23],200 nM
same,IC50,[24],> 100000 nM
same,IC50,[25],200 nM
same,IC50,[26],3000 nM
same,IC50,[27],2000 nM
same,Ki,[27],4600 nM
C[C@H](Cn1cnc2c(N)ncnc21)OCP(=O)(O)O [TENOFOVIR ANHYDROUS],Activity,[28],90%
same,Activity,[29],64%
same,EC50,[1],47 nM
same,EC50,[2],87 nM
same,EC50,[13],32 nM
same,CC50,[3],53000 nM
same,fold change (FC),[4],2
same,fold change (FC),[5],3
same,EC50,[6],82 nM
same,fold change (FC),[7],3
Cc1cn([C@H]2C[C@H](N=[N+]=[N-])[C@@H](CO)O2)c(=O)[nH]c1=O [ZIDOVUDINE],Drug uptake,CCRF-CEM [10],4349 pmol
same,Activity,CCRF-CEM [11],11%
same,EC50,[8],33 nM
same,Activity,[28],55%
same,Activity,CCRF-CEM [12],10%
same,Activity,CCRF-CEM [30],26%
same,Activity,[29],9.2%
same,Activity,CCRF-CEM [31],16%
same,EC50,[1],390 nM
same,EC50,[2],380 nM
same,Activity,CCRF-CEM [32],2.4
same,CC50,[3],> 10000 nM
same,t1/2,CCRF-CEM [33],2.8 h
same,t1/2,CCRF-CEM [34],1.4 h
same,fold change (FC),[4],12
same,fold change (FC),[5],12
same,EC50,[6],340 nM
same,Activity,CCRF-CEM [35],26%
same,Activity,CCRF-CEM [20],9%
same,fold change (FC),[7],22
same,CC50,MT4,> 100000 nM
same,t1/2,CCRF-CEM [36],1.6 h
